Assay outcomes (PubChem)
In the library only some 2.7% were active in any assay of this set; here they are far more common.
HNF4A DNA FP – change in binding of human HNF4 alpha to DNA | HNF4a-FITC DNA binding, fluorescence polarization, 1 h | activity change, % at 10 µM | hit rate 0.3% among 360,000 | AID 1224865; in the data active means activity change above about 30%, passing the limit was not always enough
CSN inh – blocks human CSN-mediated cullin deneddylation; hit rate 0.38% among 360,000; Purified CSN, SCF-Nedd8-OG deneddylation, fluorescence polarization; inhibition, % at 12.5 µM; Q92905;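 active means pattern-corrected inhibition above about 35%, with an unprinted fluorescence ratio check between 0.5 and 1.5, limit read from the data, passing the limit was not always enough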
Target sequence (Q92905 whole entry, looked up, one chain of several): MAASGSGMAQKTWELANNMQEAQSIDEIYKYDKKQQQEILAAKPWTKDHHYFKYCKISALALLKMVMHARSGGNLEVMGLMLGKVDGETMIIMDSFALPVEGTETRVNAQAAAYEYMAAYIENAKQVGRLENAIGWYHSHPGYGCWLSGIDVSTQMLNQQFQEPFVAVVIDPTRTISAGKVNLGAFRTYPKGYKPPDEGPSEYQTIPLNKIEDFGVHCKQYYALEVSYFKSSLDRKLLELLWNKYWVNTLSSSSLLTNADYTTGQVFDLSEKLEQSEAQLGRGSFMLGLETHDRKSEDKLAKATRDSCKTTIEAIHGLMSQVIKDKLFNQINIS
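Test system: Human Csn5 produced in HEK293T cells | Compound: 12.5 µM single point | Times: 90 min, room temperature | Signal: Fluorescence polarization readout | Read-out basis: % inhibition of substrate cleavage by Csn5 | Controls: no-enzyme wells high, enzyme-with-substrate wells low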
TPT1 inhibitor – C. albicans TPT1 enzyme inhibition; recombinant caTPT1, FP RNA substrate dephosphorylation; inhibition, % at 5 µM; hit rate 0.81% among 300,000;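 active means inhibition above the mean of all tested compounds plus 3 SD, set per screening campaign, cut at about 24% in these data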
Rpn11 inh – blocks the human proteasome subunit Rpn11; O00487; human 26S proteasome, Ub4-pepOG fluorescence polarization; 20S core pre-blocked with epoxomicin; inhibition, % at 20 µM; hit rate 0.59% among 360,000; AID 588493;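 active means inhibition at 20 µM, scaled to each plate's controls, above about 33%, limit read from the data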
PP1 counter – blocks human PP1-alpha phosphatase, a PP5 counter-screen | purified PP1alpha, OMFP fluorescence | hit rate 0.9% among 320,000 | AID 2235 | inhibition, % at 6.7 µM;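 active means inhibition above the mean inhibition of all tested compounds plus 3 SD, computed separately for each screening campaign, cut at about 15% in these data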
Target sequence (P62136 whole entry, looked up): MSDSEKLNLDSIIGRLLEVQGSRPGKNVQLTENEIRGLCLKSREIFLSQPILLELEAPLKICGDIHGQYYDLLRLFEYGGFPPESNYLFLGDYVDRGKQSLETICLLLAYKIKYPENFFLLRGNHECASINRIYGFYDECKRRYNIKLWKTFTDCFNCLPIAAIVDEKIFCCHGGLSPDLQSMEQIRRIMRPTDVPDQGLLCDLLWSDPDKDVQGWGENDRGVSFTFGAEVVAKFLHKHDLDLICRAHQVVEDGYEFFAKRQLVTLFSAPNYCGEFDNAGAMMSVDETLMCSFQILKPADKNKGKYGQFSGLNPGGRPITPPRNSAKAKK
NadD inh – blocks S. aureus nicotinate mononucleotide adenylyltransferase. AID 602399. inhibition, % at 20 µM. hit rate 0.78% among 360,000. purified NadD enzyme, colorimetric absorbance read-out; in the data active means inhibition above about 26%
Large screens that a line does not name were inactive; ! = a repeat was not active.

O=C(CCC1CCN(Cc2nccs2)CC1)Nc1ccccc1	none (no result: TPT1 inhibitor, PP1 counter)
CCOn1c(=O)c[n+]([O-])c2ccccc21	none
Cc1cccc(C)c1NC(=O)C(c1ccccc1F)n1c(=O)c(-c2ccco2)nc2ccccc21 (centres undefined)	HNF4A DNA FP 44.9 (no result: TPT1 inhibitor, Rpn11 inh, PP1 counter, NadD inh)
O=C(Nc1cc(-c2ccccc2)[nH]n1)c1ccc(Cl)cc1	PP1 counter 17
O=C(O)CN1C(=O)/C(=C\c2cccc(OCc3ccccc3F)c2)SC1=S	none
Nc1nnc(CCC2CCCCC2)s1	none
O=C(OCC(=O)N1CCN(C(=O)c2ccco2)CC1)c1ccc(S(=O)(=O)N2CCCCC2)cc1	HNF4A DNA FP 50
CCc1ccc(Nc2nc(N)nc(CSc3nnnn3-c3ccccc3)n2)cc1	PP1 counter 15.8
COc1ccc2oc(C(=O)NC(C)c3ccccn3)c(C)c2c1 (centres undefined)	none (no result: TPT1 inhibitor, PP1 counter)
COc1cc(Cn2c(=O)c3c(OC)c(C)cnc3n(C)c2=O)cc(OC)c1	none
CC(=O)C1=C(C)NC(SCC(=O)c2ccc(C)cc2)=C(C#N)C1c1ccco1 (centres undefined)	none (no result: HNF4A DNA FP, CSN inh, Rpn11 inh, NadD inh)
O=C(NCc1ccccc1)C(c1cccc2ccccc12)n1c(=O)c(-c2ccco2)nc2ccccc21 (centres undefined)	none (no result: TPT1 inhibitor, Rpn11 inh, PP1 counter, NadD inh)
Cc1cccc(Oc2cc([N+](=O)[O-])cc3c2C(=O)Nc2ccccc2O3)c1	CSN inh 39 (not shown: Rpn11 inh)
COc1cccc(-n2nc3c(-n4ncc(C#N)c4N)nnc(C)c3c2C)c1	CSN inh 58.3
Cc1cc(-c2csc(NC(=O)c3ccc(S(=O)(=O)N(C)C)cc3)n2)c(C)n1-c1ccccc1	NadD inh 39.9
CCOc1ccc(NC(=O)c2ccc(NC(=O)c3ccc(NC(N)=O)cc3)cc2)cc1	Rpn11 inh 106 (no result: TPT1 inhibitor, PP1 counter)
COc1cccc(C(=O)NC2CC3CCCC(C2)N3CC(=O)Nc2ccccc2)c1 (centres undefined)	CSN inh 62.1
COc1cc2c3nnc(-c4ccc(F)cc4)c-3cn(Cc3cccc(F)c3)c2cc1OC	HNF4A DNA FP 115.4 (not shown: Rpn11 inh)
O=C(O)c1cccc(NC(=O)c2cn(-c3ccccc3)nc2-c2cc3ccccc3o2)c1	PP1 counter 16.1
CC(=O)Nc1ccc(S(=O)(=O)NC2(c3ccccc3)C(=O)N(C)C(=O)N(C)C2=O)cc1	none (no result: TPT1 inhibitor, PP1 counter)
C/C(=N\NC(=O)COc1ccc(C)cc1[N+](=O)[O-])c1cccs1	none
Nc1ccc(CCn2ccnc2)cc1	NadD inh 34.3
COCCCn1c(=O)/c(=C\c2ccc(OC(F)F)c(OC)c2)s/c1=C(/C#N)C(N)=O	HNF4A DNA FP 51.1 (not shown: Rpn11 inh)
CCOC1=C2[C@@H](CN(S(=O)(=O)c3ccc(C)cc3)[C@H]2c2ccccc2F)[C@H]2C(=O)NC(=O)[C@H]2C1	none (no result: TPT1 inhibitor, PP1 counter)
CC1CC(C)(C)CC2(C1)NC(=O)N(CC(=O)Nc1ccc3[nH]c(=O)[nH]c3c1)C2=O (centres undefined)	CSN inh 73 (no result: TPT1 inhibitor)
Cc1cccc(N2CCN(C(=O)Cn3sc4nc(C)cc(C)c4c3=O)CC2C)c1 (centres undefined)	TPT1 inhibitor 24.9
Cc1ccc(S(=O)(=O)N2CCC(C(=O)Nc3ccc(N4CCOCC4)cc3)CC2)cc1C	none (no result: TPT1 inhibitor, PP1 counter)
CCOc1ccc(NC(=O)CN(C)C(=O)C(C)N2C(=O)c3ccccc3C2=O)cc1OCC (centres undefined)	none (no result: TPT1 inhibitor)
CCN(C(=O)c1cccs1)c1nc(-c2ccc(OC)cc2)cs1	none
COc1cc(OC)c2c(-c3ccccc3)cc(=O)oc2c1C(CCN1CCN(c2ccccc2)CC1)c1ccc(N(C)C)cc1 (centres undefined)	PP1 counter 15.9
C[C@@H]1CC=C[C@H]2[C@H]1C(=O)N(Cc1ccccc1)[C@H]2c1ccc(F)c(-c2ccc(N(C)C)cc2)c1	PP1 counter 16.1
COCC(C)n1c(COc2ccccc2F)nnc1SCC(=O)Nc1oc(C)c2c(C)n[nH]c(=O)c12 (centres undefined)	none
C(C#CCCCCCCCCC[n+]1ccccc1)#CCCCCCCCCC[n+]1ccccc1	HNF4A DNA FP 77, CSN inh 35!
Oc1c(Cl)cc(Cl)cc1Sc1cc(Cl)cc(Cl)c1O	PP1 counter 40 (no result: HNF4A DNA FP, CSN inh, Rpn11 inh, NadD inh)
Oc1ccc(N=Nc2ccc3c(c2)OCCO3)c2ncccc12	PP1 counter 16, NadD inh 27
CC(=O)c1ccc(N2CCN(CC(=O)Nc3ccccc3C(=O)NC3CC3)CC2)c(F)c1	none (no result: TPT1 inhibitor)
Cc1cc2c(NC3CCCCC3)ncnc2s1	none (no result: TPT1 inhibitor, PP1 counter)
O=C(COc1ccc2ccccc2c1)Nc1ccc(S(=O)(=O)N2CCCCCC2)cc1	PP1 counter 17
COc1ccc(N=C2C(=Nc3ccc(OC)cc3)N(c3ccc(OC)cc3)C(=S)N2C)cc1	none
O=C(COc1ccc([N+](=O)[O-])cc1)Nc1cc(S(=O)(=O)N2CCCCC2)ccc1N1CCCCC1	none
Cc1ccc(N2CCN(C3=NC(=O)/C(=C\c4cn[nH]c4-c4ccccc4)S3)CC2)cc1	NadD inh 42.3
O=C(Nc1ccc2nc(-c3cccs3)c(-c3cccs3)nc2c1)NC1CC1	Rpn11 inh 37
O=C(Cn1cnc2ccccc21)N/N=C/c1ccc([N+](=O)[O-])cc1	none
CC(C)NC(=O)C1CC(=O)N(CCc2ccc(F)cc2)C1 (centres undefined)	none (no result: TPT1 inhibitor, PP1 counter)
O=C(CCc1ccccc1)Nc1cc(S(=O)(=O)N2CCOCC2)ccc1N1CCCC1	none (no result: TPT1 inhibitor, PP1 counter)
Cc1ccccc1-n1ncc2c1CC(C)(C)CC2NC(=O)c1cn[nH]c1C (centres undefined)	none
CCc1ccc2[nH]c3nc(N/N=C/c4ccc(O)cc4O)nnc3c2c1	PP1 counter 16.8, NadD inh 39.3
CCC1(c2ccc(F)cc2)NC(=O)NC1=O (centres undefined)	none
O=C(CSc1cccc[n+]1[O-])Nc1cc2c(cc1Cl)C(=O)c1ccccc1C2=O	NadD inh 34.1
CCOc1ccc(N2CC(C(=O)OC)CC2=O)cc1 (centres undefined)	HNF4A DNA FP 50
Clc1nnc2ccc(-c3ccccc3)nn12	CSN inh 54
CC(C)C(=O)Nc1c2c(nn1-c1ccc(F)cc1)CS(=O)(=O)C2	none
Cc1cccc(S(=O)(=O)NC(=O)C2(C)CCN2C(=O)Cc2cc(F)ccc2F)c1 (centres undefined)	none (no result: TPT1 inhibitor, PP1 counter)
O=[N+]([O-])c1ccc(NN=Cc2cccc([N+](=O)[O-])c2)cc1	none (no result: TPT1 inhibitor, PP1 counter)
